Measurements as given in ChEMBL document CHEMBL1154356, “1-Peptidyl-2-arachidonoyl-3-stearoyl-sn-glyceride: an immunologically active lipopeptide from goat serum (Capra hircus) is an endogenous damage-associated molecular pattern” (J Nat Prod, 2009).
The source made the active and inactive calls. The rule behind the calls is not given here. Where a SMILES comes first, the peptide text is derived from it. The star is where a group is joined. X1 = CCCCC/C=C\C/C=C\C/C=C\C/C=C\CCCC(=O)O[C@@H](COC(=O)CCCCCCCCCCCCCCCCC)CO*

Experiments:
Fibroblast [1] = assay: Immunomodulatory effect in human fibroblasts assessed as induction of IL6 mRNA expression at 1:100 dilution after 24 hrs by SYBR Green PCR relative to beta-actin control; assay type: functional
Summary of the method: (§1)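 Normal primary human fibroblasts were grown in DMEM with 10% FBS and 1× penicillin/streptomycin at 37 °C and 5% CO2. Cells were treated for 24 h with synthetic compound or with purified natural material diluted 1:100. Total RNA was extracted, and 2.0 µg was reverse-transcribed for transcript quantitation. Expression was normalised to β-actin.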

Fibroblast [2] = assay: Immunomodulatory effect in human fibroblasts assessed as induction of MCP1 mRNA expression at 1:100 dilution after 24 hrs by SYBR Green PCR relative to beta-actin control; assay type: functional; summary of the method: as §1
Fibroblast [3] = assay: Immunomodulatory effect in human fibroblasts assessed as induction of MIP-1alpha mRNA expression at 3 ng/ml after 24 hrs by SYBR Green PCR relative to beta-actin control; assay type: functional; summary of the method: as §1
Fibroblast [4] = assay: Induction of IL33 expression in human fibroblasts at 12.5 ng/ml after 24 hrs by SYBR Green PCR relative to untreated control; assay type: functional, cell-based
Fibroblast [5] = assay: Immunomodulatory effect in human fibroblasts assessed as induction of IL6 mRNA expression at 5 ng/ml after 24 hrs by SYBR Green PCR relative to beta-actin control; assay type: functional; summary of the method: as §1
Fibroblast [6] = assay: Induction of IL6 expression in human fibroblasts at 12.5 ng/ml after 24 hrs by SYBR Green PCR relative to untreated control; assay type: functional, cell-based
Fibroblast [7] = assay: Immunomodulatory effect in human fibroblasts assessed as induction of MIP-1alpha mRNA expression at 1:100 dilution after 24 hrs by SYBR Green PCR relative to beta-actin control; assay type: functional; summary of the method: as §1
Fibroblast [8] = assay: Induction of IL1-beta expression in human fibroblasts at 12.5 ng/ml after 24 hrs by SYBR Green PCR relative to untreated control; assay type: functional, cell-based
Fibroblast [9] = assay: Immunomodulatory effect in human fibroblasts assessed as induction of IL8 mRNA expression at 3 ng/ml after 24 hrs by SYBR Green PCR relative to untreated control; assay type: functional; summary of the method: as §1
Fibroblast [10] = assay: Immunomodulatory effect in human fibroblasts assessed as induction of MCP1 mRNA expression at 3 ng/ml after 24 hrs by SYBR Green PCR relative to beta-actin control; assay type: functional; summary of the method: as §1
Fibroblast [11] = assay: Induction of IL18 expression in human fibroblasts at 12.5 ng/ml after 24 hrs by SYBR Green PCR relative to untreated control; assay type: functional
[12] = Toxicity in human fibroblasts assessed as decrease in IL8 mRNA expression after 24 hrs by SYBR Green PCR relative to untreated control; assay type: cell-based; settings: fibroblast; summary of the method: as §1
Fibroblast [13] = assay: Induction of IL8 expression in human fibroblasts at 12.5 ng/ml after 24 hrs by SYBR Green PCR relative to untreated control; assay type: functional, cell-based
Fibroblast [14] = assay: Induction of IL8 secretion in human fibroblasts after 24 hrs by ELISA relative to untreated control; assay type: functional
Summary of the method: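 Primary human fibroblasts were cultured in complete DMEM with synthetic compound across a dose range that included 0.3–3 ng/mL, for 24 h. Supernatants were stored at -80 °C. IL-8 was measured by sandwich ELISA: plates coated with anti-human IL-8 overnight at 4 °C, blocked 60 min at room temperature, sample 2 h, detection antibody 30 min, avidin-HRP 30 min, then TMB substrate.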

In the case of `CCCCC/C=C\C/C=C\C/C=C\C/C=C\CCCC(=O)O[C@@H](COC(=O)CCCCCCCCCCCCCCCCC)COC(=O)[C@@H](NC(=O)CNC(=O)[C@@H](NC(=O)[C@H](CS)NC(=O)[C@H](CC(=O)O)NC(=O)[C@H](CCCCN)NC(=O)[C@H](CCC(N)=O)NC(=O)[C@H](CCC(=O)O)NC(=O)[C@H](CCCCN)NC(=O)[C@H](CO)NC(=O)[C@@H](NC(=O)[C@H](Cc1ccc(O)cc1)NC(=O)CNC(=O)[C@H](CCCCN)NC(=O)[C@H](CC(=O)O)NC(=O)[C@H](Cc1ccc(O)cc1)NC(=O)[C@H](CC(C)C)NC(=O)[C@H](C)NC(C)=O)[C@@H](C)O)C(C)C)[C@@H](C)CC` (Ac-ALYDKGYTSKEQKDCVGI-X1), the Activity (Fibroblast [1]) is reported as 40%, the “fold change (FC)” value (Fibroblast [2]) is reported as 3 and the Activity (Fibroblast [3]) is reported as 15%. The Activity (Fibroblast [4]) was “Active”, the Activity (Fibroblast [5]) was 20% and the Activity (Fibroblast [6]) was “inactive”. For the same compound, the Activity (Fibroblast [7]) was 15%, the Activity (Fibroblast [8]) was “inactive” and the “fold change (FC)” value (Fibroblast [9]) was 5. The “fold change (FC)” value (Fibroblast [10]) was 3, the Activity (Fibroblast [11]) was 20% and the Activity [12] was “Dose-dependent effect”. The Activity (Fibroblast [13]) was “inactive”, the Activity (Fibroblast [14]) was “Dose-dependent effect” and the EC99 (Fibroblast [14]) was 0.003 µg/mL.
